Source: ChEMBL document CHEMBL3407388, “Synthesis, anticancer activity and molecular docking studies on a series of heterocyclic trans-cyanocombretastatin analogues as antitubulin agents” (2015)

Assays:
Format in all cases: functional
[1] = tested on: HT-29; experiment: Cytotoxicity against human HT-29 cells assessed as growth inhibition after 48 hrs by SRB assay; details: HT-29, 48 h
Outline: (§1)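 NCI 60-cell panel; compounds passing a single-dose screen (10−5 M, 48 h) were tested at five 10-fold dilutions (10−4 to 10−8 M) with 48 h drug exposure. GI50 is the molar concentration giving 50% reduction in net cell growth relative to cell numbers on day 0.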

[2] = tested on: HL-60(TB); experiment: Cytotoxicity against human HL-60(TB) cells assessed as growth inhibition after 48 hrs by SRB assay; details: HL-60, 48 h
Outline: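 NCI 60-cell panel, leukemia subpanel. Five-dose screen at 10-fold dilutions from 10−4 to 10−8 M with 48 h drug exposure. GI50 is the molar concentration giving 50% reduction in net cell growth compared with cell numbers on day 0.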

[3] = tested on: COLO 205; experiment: Cytotoxicity against human COLO205 cells assessed as growth inhibition after 48 hrs by SRB assay; details: COLO 205, 48 h; outline: as §1
[4] = tested on: NCI-H23; experiment: Cytotoxicity against human NCI-H23 cells assessed as growth inhibition after 48 hrs by SRB assay; details: NCI-H23, 48 h; outline: as §1
[5] = tested on: IGROV-1; experiment: Cytotoxicity against human IGROV1 cells assessed as growth inhibition after 48 hrs by SRB assay; details: IGROV-1, 48 h; outline: as §1
[6] = tested on: SNB-19; experiment: Cytotoxicity against human SNB19 cells assessed as growth inhibition after 48 hrs by SRB assay; details: SNB-19, 48 h; outline: as §1
[7] = Cytotoxicity against human OVCAR5 cells assessed as growth inhibition after 48 hrs by SRB assay; details: OVCAR-5, 48 h; outline: as §1
[8] = tested on: SW-620; experiment: Cytotoxicity against human SW620 cells assessed as growth inhibition after 48 hrs by SRB assay; details: SW-620, 48 h
[9] = tested on: BT-549; experiment: Cytotoxicity against human BT549 cells assessed as growth inhibition after 48 hrs by SRB assay; details: BT-549, 48 h; outline: as §1
[10] = tested on: MOLT-4; experiment: Cytotoxicity against human MOLT4 cells assessed as growth inhibition after 48 hrs by SRB assay; details: MOLT-4, 48 h; outline: as §1
[11] = tested on: SF-295; experiment: Cytotoxicity against human SF295 cells assessed as growth inhibition after 48 hrs by SRB assay; details: SF-295, 48 h; outline: as §1
[12] = Cytotoxicity against human UACC62 cells assessed as growth inhibition after 48 hrs by SRB assay; details: UACC-62, 48 h
[13] = Cytotoxicity against human OVCAR8 cells assessed as growth inhibition after 48 hrs by SRB assay; details: OVCAR-8, 48 h; outline: as §1
[14] = tested on: NCI-H226; experiment: Cytotoxicity against human NCI-H226 cells assessed as growth inhibition after 48 hrs by SRB assay; details: NCI-H226, 48 h; outline: as §1
[15] = Cytotoxicity against human OVCAR4 cells assessed as growth inhibition after 48 hrs by SRB assay; details: OVCAR-4, 48 h; outline: as §1
[16] = tested on: 786-0; experiment: Cytotoxicity against human 786-0 cells assessed as growth inhibition after 48 hrs by SRB assay; details: 786-0, 48 h; outline: as §1
[17] = tested on: LOX IMVI; experiment: Cytotoxicity against human LOXIMVI cells assessed as growth inhibition after 48 hrs by SRB assay; outline: as §1
[18] = tested on: RXF 393; experiment: Cytotoxicity against human RXF393 cells assessed as growth inhibition after 48 hrs by SRB assay; details: RXF 393, 48 h; outline: as §1
[19] = tested on: MCF7; experiment: Cytotoxicity against human MCF7 cells assessed as growth inhibition after 48 hrs by SRB assay; details: MCF7, 48 h; outline: as §1
[20] = tested on: M14; experiment: Cytotoxicity against human M14 cells assessed as growth inhibition after 48 hrs by SRB assay; details: M14, 48 h; outline: as §1
[21] = tested on: DU-145; experiment: Cytotoxicity against human DU145 cells assessed as growth inhibition after 48 hrs by SRB assay; details: DU-145, 48 h; outline: as §1
[22] = Cytotoxicity against human Hs578T cells assessed as growth inhibition after 48 hrs by SRB assay; details: Hs-578T; outline: as §1
[23] = tested on: HCC 2998; experiment: Cytotoxicity against human HCC2998 cells assessed as growth inhibition after 48 hrs by SRB assay; details: HCC 2998, 48 h; outline: as §1
[24] = tested on: K562; experiment: Cytotoxicity against human K562 cells assessed as growth inhibition after 48 hrs by SRB assay; details: K562, 48 h; outline: as §1
[25] = Cytotoxicity against human NCI-ADR-RES cells assessed as growth inhibition after 48 hrs by SRB assay; outline: as §1
[26] = tested on: SN12C; experiment: Cytotoxicity against human SN12C cells assessed as growth inhibition after 48 hrs by SRB assay; outline: as §1
[27] = Cytotoxicity against human HCT116 cells assessed as growth inhibition after 48 hrs by SRB assay; details: HCT-116, 48 h; outline: as §1
[28] = tested on: TK-10; experiment: Cytotoxicity against human TK10 cells assessed as growth inhibition after 48 hrs by SRB assay; details: TK-10, 48 h
[29] = tested on: SNB-75; experiment: Cytotoxicity against human SNB75 cells assessed as growth inhibition after 48 hrs by SRB assay; details: SNB-75, 48 h
[30] = Cytotoxicity against human PC3 cells assessed as growth inhibition after 48 hrs by SRB assay; details: PC-3, 48 h; outline: as §1
[31] = tested on: KM12; experiment: Cytotoxicity against human KM12 cells assessed as growth inhibition after 48 hrs by SRB assay; details: KM12, 48 h; outline: as §1
[32] = tested on: MDA-MB-435; experiment: Cytotoxicity against human MDA-MB-435 cells assessed as growth inhibition after 48 hrs by SRB assay; details: MDA-MB-435, 48 h; outline: as §1
[33] = Cytotoxicity against human OVCAR3 cells assessed as growth inhibition after 48 hrs by SRB assay; details: OVCAR-3, 48 h; outline: as §1
[34] = tested on: SF-539; experiment: Cytotoxicity against human SF539 cells assessed as growth inhibition after 48 hrs by SRB assay; details: SF-539, 48 h; outline: as §1
[35] = tested on: SK-OV-3; experiment: Cytotoxicity against human SKOV3 cells assessed as growth inhibition after 48 hrs by SRB assay; details: SK-OV-3, 48 h; outline: as §1
[36] = tested on: MDA-MB-231; experiment: Cytotoxicity against human MDA-MB-231 cells assessed as growth inhibition after 48 hrs by SRB assay; details: MDA-MB-231, 48 h; outline: as §1
[37] = Cytotoxicity against human UO31 cells assessed as growth inhibition after 48 hrs by SRB assay; details: UO-31, 48 h
[38] = tested on: RPMI-8226; experiment: Cytotoxicity against human RPMI8226 cells assessed as growth inhibition after 48 hrs by SRB assay; details: RPMI-8226, 48 h; outline: as §1
[39] = tested on: U-251; experiment: Cytotoxicity against human U251 cells assessed as growth inhibition after 48 hrs by SRB assay; details: U-251, 48 h
[40] = tested on: A498; experiment: Cytotoxicity against human A498 cells assessed as growth inhibition after 48 hrs by SRB assay; details: A498, 48 h; outline: as §1
[41] = tested on: CAKI-1; experiment: Cytotoxicity against human Caki1 cells assessed as growth inhibition after 48 hrs by SRB assay; details: CAKI-1, 48 h; outline: as §1
[42] = Cytotoxicity against human HCT15 cells assessed as growth inhibition after 48 hrs by SRB assay; details: HCT-15, 48 h; outline: as §1
[43] = tested on: SF-268; experiment: Cytotoxicity against human SF268 cells assessed as growth inhibition after 48 hrs by SRB assay; details: SF-268, 48 h; outline: as §1

## COc1ccc(/C(C#N)=C/c2cc3ccccc3o2)cc1OC
[1]
  GI50: 0.373 µM
[2]
  GI50: 0.481 µM
[3]
  GI50: 0.404 µM
[4]
  GI50: 3.11 µM
[5]
  GI50: 1.27 µM
[6]
  GI50: 5.55 µM
[7]
  GI50: 5.23 µM
[8]
  GI50: 0.388 µM
[9]
  GI50: 0.95 µM
[10]
  GI50: 0.548 µM
[11]
  GI50: 0.708 µM
[12]
  GI50: 0.557 µM
[13]
  GI50: 3.98 µM
[14]
  GI50: 34.5 µM
[15]
  GI50: 7.19 µM
[16]
  GI50: 5.84 µM
[17]
  GI50: 0.93 µM
[18]
  GI50: 1.3 µM
[19]
  GI50: 0.446 µM
[20]
  GI50: 0.437 µM
[21]
  GI50: 1.3 µM
[22]
  GI50: 1.88 µM
[23]
  GI50: 2.33 µM
[24]
  GI50: 0.467 µM
[25]
  GI50: 0.317 µM
[26]
  GI50: 0.956 µM
[27]
  GI50: 0.418 µM
[28]
  GI50: 2.28 µM
[29]
  GI50: 1.78 µM
[30]
  GI50: 2.41 µM
[31]
  GI50: 0.356 µM
[32]
  GI50: 0.229 µM
[33]
  GI50: 0.279 µM
[34]
  GI50: 1.56 µM
[35]
  GI50: 2.49 µM
[36]
  GI50: 1.21 µM
[37]
  GI50: 3.79 µM
[38]
  GI50: 1.32 µM
[39]
  GI50: 0.76 µM
[40]
  GI50: 0.54 µM
[41]
  GI50: 0.492 µM
[42]
  GI50: 0.469 µM
[43]
  GI50: 2.05 µM

## COc1ccc(/C(C#N)=C/c2cc3ccccc3[nH]2)cc1OC
[1]
  GI50: 0.048 µM
[2]
  GI50: 0.034 µM
[3]
  GI50: 0.232 µM
[4]
  GI50: 0.236 µM
[5]
  GI50: 0.482 µM
[6]
  GI50: 0.189 µM
[7]
  GI50: 0.471 µM
[8]
  GI50: 0.042 µM
[9]
  GI50: 0.0978 µM
[10]
  GI50: 0.084 µM
[11]
  GI50: 0.036 µM
[12]
  GI50: 0.038 µM
[13]
  GI50: 0.326 µM
[14]
  GI50: 0.399 µM
[15]
  GI50: 0.735 µM
[16]
  GI50: 0.602 µM
[17]
  GI50: 0.064 µM
[18]
  GI50: 0.151 µM
[19]
  GI50: 0.289 µM
[20]
  GI50: 0.039 µM
[21]
  GI50: 0.206 µM
[22]
  GI50: 0.133 µM
[23]
  GI50: 0.366 µM
[24]
  GI50: 0.039 µM
[25]
  GI50: 0.04 µM
[26]
  GI50: 0.779 µM
[27]
  GI50: 0.044 µM
[28]
  GI50: 5.56 µM
[29]
  GI50: 0.036 µM
[30]
  GI50: 0.062 µM
[31]
  GI50: 0.076 µM
[32]
  GI50: 0.021 µM
[33]
  GI50: 0.034 µM
[34]
  GI50: 0.047 µM
[35]
  GI50: 0.394 µM
[36]
  GI50: 0.291 µM
[37]
  GI50: 0.071 µM
[38]
  GI50: 0.151 µM
[39]
  GI50: 0.075 µM
[40]
  GI50: 0.04 µM
[41]
  GI50: 0.103 µM
[42]
  GI50: 0.048 µM
[43]
  GI50: 1.48 µM
